Measurements taken from ChEMBL document CHEMBL1275486, “Kinetic characterization of VIM-7, a divergent member of the VIM metallo-beta-lactamase family” (Antimicrob Agents Chemother, 2008).

Experiments:
Conditions in all cases: 81-11963
[1] = tested on: CCN1CCN(C(=O)N[C@@H](C(=O)N[C@@H]2C(=O)N3[C@@H]2SC(C)(C)[C@@H]3C(=O)O)c2ccccc2)C(=O)C1=O; test: (§1) Activity of Pseudomonas aeruginosa beta-lactamase VIM-2 by spectrophotometry
How it was run: (§2)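 Recombinant enzyme was expressed in E. coli BL21(DE3) from pET-26b and purified from the periplasm to >99%, with concentration taken from A280. Hydrolysis was followed spectrophotometrically at 25°C in 50 mM sodium cacodylate pH 7.0 with 100 μM ZnCl2 and 0.1 mg/ml BSA. Km and kcat came from initial velocity versus substrate concentration. Some Km values were taken as competitive Ki against nitrocefin reporter.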

[2] = tested on: CC1(C)S[C@@H]2[C@H](NC(=O)Cc3ccccc3)C(=O)N2[C@H]1C(=O)O; test: as §1; how it was run: as §2
[3] = tested on: O=C(Cc1cccs1)N[C@@H]1C(=O)N2C(C(=O)[O-])=C(C[n+]3ccccc3)CS[C@H]12; test: as §1; how it was run: as §2
[4] = tested on: O=C(O)[C@H]1/C(=C/CO)O[C@@H]2CC(=O)N21; test: as §1; how it was run: as §2
[5] = tested on: CO[C@@]1(NC(=O)Cc2cccs2)C(=O)N2C(C(=O)O)=C(COC(N)=O)CS[C@@H]21; test: as §1; how it was run: as §2
[6] = tested on: CO/N=C(\C(=O)N[C@@H]1C(=O)N2C(C(=O)O)=C(COC(N)=O)CS[C@H]12)c1ccco1; test: as §1; how it was run: as §2
[7] = tested on: CC1(C)S[C@@H]2[C@H](NC(=O)C(C(=O)O)c3ccccc3)C(=O)N2[C@H]1C(=O)O; test: as §1; how it was run: as §2
[8] = tested on: Cc1onc(-c2ccccc2Cl)c1C(=O)N[C@@H]1C(=O)N2[C@@H]1SC(C)(C)[C@@H]2C(=O)O; test: as §1; how it was run: as §2
[9] = tested on: C[C@@H](O)[C@H]1C(=O)N2C(C(=O)O)=C(S[C@@H]3CN[C@H](C(=O)N(C)C)C3)[C@H](C)[C@H]12; test: as §1; how it was run: as §2
[10] = tested on: C[C@@H](O)[C@H]1C(=O)N2C(C(=O)O)=C(S[C@@H]3CN[C@H](C(=O)Nc4cccc(C(=O)O)c4)C3)[C@H](C)[C@H]12; test: as §1; how it was run: as §2
[11] = tested on: C[C@H]1[C@H](NC(=O)/C(=N\OC(C)(C)C(=O)O)c2csc(N)n2)C(=O)N1S(=O)(=O)O; test: as §1; how it was run: as §2
[12] = tested on: CO/N=C(\C(=O)N[C@@H]1C(=O)N2C(C(=O)[O-])=C(C[N+]3(C)CCCC3)CS[C@H]12)c1csc(N)n1; test: as §1; how it was run: as §2
[13] = tested on: CC1(C)S[C@@H]2[C@H](NC(=O)[C@H](N)c3ccccc3)C(=O)N2[C@H]1C(=O)O; test: as §1; how it was run: as §2
[14] = tested on: CO/N=C(\C(=O)N[C@@H]1C(=O)N2C(C(=O)O)=C(COC(C)=O)CS[C@H]12)c1csc(N)n1; test: as §1; how it was run: as §2
[15] = tested on: CC(C)(O/N=C(\C(=O)N[C@@H]1C(=O)N2C(C(=O)[O-])=C(C[n+]3ccccc3)CS[C@H]12)c1csc(N)n1)C(=O)O; test: as §1; how it was run: as §2
[16] = tested on: C[C@]1(Cn2ccnn2)[C@H](C(=O)O)N2C(=O)C[C@H]2S1(=O)=O; test: as §1; how it was run: as §2
[17] = tested on: CO[C@@]1(NC(=O)C(C(=O)O)c2ccc(O)cc2)C(=O)N2C(C(=O)O)=C(CSc3nnnn3C)CO[C@@H]21; test: as §1; how it was run: as §2
[18] = tested on: CC1(C)[C@H](C(=O)O)N2C(=O)C[C@H]2S1(=O)=O; test: as §1; how it was run: as §2
[19] = tested on: CC1(C)S[C@@H]2[C@H](NC(=O)[C@H](NC(=O)N3CCNC3=O)c3ccccc3)C(=O)N2[C@H]1C(=O)O; test: as §1; how it was run: as §2
[20] = tested on: O=C(Cc1cccs1)N[C@@H]1C(=O)N2C(C(=O)O)=C(/C=C/c3ccc([N+](=O)[O-])cc3[N+](=O)[O-])CS[C@H]12; test: as §1; how it was run: as §2
[21] = tested on: CC(=O)OCC1=C(C(=O)O)N2C(=O)[C@@H](NC(=O)Cc3cccs3)[C@H]2SC1; test: as §1; how it was run: as §2
[22] = tested on: CCN1CCN(C(=O)N[C@@H](C(=O)N[C@@H]2C(=O)N3[C@@H]2SC(C)(C)[C@@H]3C(=O)O)c2ccccc2)C(=O)C1=O; test: (§3) Ratio of Kcat to Km for Pseudomonas aeruginosa beta-lactamase VIM-2 by spectrophotometry; how it was run: as §2
[23] = tested on: CC1(C)S[C@@H]2[C@H](NC(=O)Cc3ccccc3)C(=O)N2[C@H]1C(=O)O; test: as §3; how it was run: as §2
[24] = tested on: O=C(Cc1cccs1)N[C@@H]1C(=O)N2C(C(=O)[O-])=C(C[n+]3ccccc3)CS[C@H]12; test: as §3; how it was run: as §2
[25] = tested on: O=C(O)[C@H]1/C(=C/CO)O[C@@H]2CC(=O)N21; test: as §3; how it was run: as §2
[26] = tested on: CO[C@@]1(NC(=O)Cc2cccs2)C(=O)N2C(C(=O)O)=C(COC(N)=O)CS[C@@H]21; test: as §3; how it was run: as §2
[27] = tested on: CO/N=C(\C(=O)N[C@@H]1C(=O)N2C(C(=O)O)=C(COC(N)=O)CS[C@H]12)c1ccco1; test: as §3; how it was run: as §2
[28] = tested on: CC1(C)S[C@@H]2[C@H](NC(=O)C(C(=O)O)c3ccccc3)C(=O)N2[C@H]1C(=O)O; test: as §3; how it was run: as §2
[29] = tested on: Cc1onc(-c2ccccc2Cl)c1C(=O)N[C@@H]1C(=O)N2[C@@H]1SC(C)(C)[C@@H]2C(=O)O; test: as §3; how it was run: as §2
[30] = tested on: C[C@@H](O)[C@H]1C(=O)N2C(C(=O)O)=C(S[C@@H]3CN[C@H](C(=O)N(C)C)C3)[C@H](C)[C@H]12; test: as §3; how it was run: as §2
[31] = tested on: C[C@@H](O)[C@H]1C(=O)N2C(C(=O)O)=C(S[C@@H]3CN[C@H](C(=O)Nc4cccc(C(=O)O)c4)C3)[C@H](C)[C@H]12; test: as §3; how it was run: as §2
[32] = tested on: CO/N=C(\C(=O)N[C@@H]1C(=O)N2C(C(=O)[O-])=C(C[N+]3(C)CCCC3)CS[C@H]12)c1csc(N)n1; test: as §3; how it was run: as §2
[33] = tested on: CC1(C)S[C@@H]2[C@H](NC(=O)[C@H](N)c3ccccc3)C(=O)N2[C@H]1C(=O)O; test: as §3; how it was run: as §2
[34] = tested on: CO/N=C(\C(=O)N[C@@H]1C(=O)N2C(C(=O)O)=C(COC(C)=O)CS[C@H]12)c1csc(N)n1; test: as §3; how it was run: as §2
[35] = tested on: CC(C)(O/N=C(\C(=O)N[C@@H]1C(=O)N2C(C(=O)[O-])=C(C[n+]3ccccc3)CS[C@H]12)c1csc(N)n1)C(=O)O; test: as §3; how it was run: as §2
[36] = tested on: C[C@]1(Cn2ccnn2)[C@H](C(=O)O)N2C(=O)C[C@H]2S1(=O)=O; test: as §3; how it was run: as §2
[37] = tested on: CO[C@@]1(NC(=O)C(C(=O)O)c2ccc(O)cc2)C(=O)N2C(C(=O)O)=C(CSc3nnnn3C)CO[C@@H]21; test: as §3; how it was run: as §2
[38] = tested on: CC1(C)[C@H](C(=O)O)N2C(=O)C[C@H]2S1(=O)=O; test: as §3; how it was run: as §2
[39] = tested on: CC1(C)S[C@@H]2[C@H](NC(=O)[C@H](NC(=O)N3CCNC3=O)c3ccccc3)C(=O)N2[C@H]1C(=O)O; test: as §3; how it was run: as §2
[40] = tested on: O=C(Cc1cccs1)N[C@@H]1C(=O)N2C(C(=O)O)=C(/C=C/c3ccc([N+](=O)[O-])cc3[N+](=O)[O-])CS[C@H]12; test: as §3; how it was run: as §2
[41] = tested on: CC(=O)OCC1=C(C(=O)O)N2C(=O)[C@@H](NC(=O)Cc3cccs3)[C@H]2SC1; test: as §3; how it was run: as §2

“Beta-lactamase VIM-2 (Pseudomonas aeruginosa) (from UniProt Q9K2N0)” showed a Km [1] of 125 µM, a kcat [1] of 300 s⁻¹ and a Km [2] of 70 µM. It also gave a kcat [2] of 280 s⁻¹, a Km [3] of 50 µM and a kcat [3] of 140 s⁻¹. It also gave a Km [4] greater than 5000 µM, a kcat [4] of 5.4 s⁻¹ and a Km [5] of 13 µM. For the same substance, the kcat [5] was 15 s⁻¹, the Km [6] was 20 µM and the kcat [6] was 8 s⁻¹. The Km [7] was 205 µM, the kcat [7] was 185 s⁻¹ and the Km [8] was 250 µM. For the same substance, the kcat [8] was 350 s⁻¹, the Km [9] was 2 µM and the kcat [9] was 5 s⁻¹. For the same substance, the Km [10] was 9 µM, the kcat [10] was 0.2 s⁻¹ and the Km [11] was greater than 1000 µM. The kcat [11] was less than 0.01 s⁻¹, the Km [12] was greater than 400 µM and the kcat [12] was greater than 40 s⁻¹. For the same substance, the Km [13] was 90 µM, the kcat [13] was 125 s⁻¹ and the Km [14] was 12 µM. The kcat [14] was 70 s⁻¹, the Km [15] was 72 µM and the kcat [15] was 3.6 s⁻¹. The Km [16] was 875 µM, the kcat [16] was 28 s⁻¹ and the Km [17] was 55 µM. The kcat [17] was 90 s⁻¹, the Km [18] was 320 µM and the kcat [18] was 23 s⁻¹. It also gave a Km [19] of 200 µM, a kcat [19] of 200 s⁻¹ and a Km [20] of 18 µM. It also gave a kcat [20] of 770 s⁻¹, a Km [21] of 11 µM and a kcat [21] of 130 s⁻¹. The kcat/Km [22] was 2.4e+06 M⁻¹ s⁻¹, the kcat/Km [23] was 4e+06 M⁻¹ s⁻¹ and the kcat/Km [24] was 2.8e+06 M⁻¹ s⁻¹. The kcat/Km [25] was 1100 M⁻¹ s⁻¹, the kcat/Km [26] was 1.2e+06 M⁻¹ s⁻¹ and the kcat/Km [27] was 400000 M⁻¹ s⁻¹. For the same substance, the kcat/Km [28] was 900000 M⁻¹ s⁻¹, the kcat/Km [29] was 1.4e+06 M⁻¹ s⁻¹ and the kcat/Km [30] was 2.5e+06 M⁻¹ s⁻¹. For the same substance, the kcat/Km [31] was 22000 M⁻¹ s⁻¹, the kcat/Km [32] was 100000 M⁻¹ s⁻¹ and the kcat/Km [33] was 1.4e+06 M⁻¹ s⁻¹. The kcat/Km [34] was 5.8e+06 M⁻¹ s⁻¹, the kcat/Km [35] was 50000 M⁻¹ s⁻¹ and the kcat/Km [36] was 32000 M⁻¹ s⁻¹. It also gave a kcat/Km [37] of 1.6e+06 M⁻¹ s⁻¹, a kcat/Km [38] of 72000 M⁻¹ s⁻¹ and a kcat/Km [39] of 1e+06 M⁻¹ s⁻¹. The kcat/Km [40] was 4.28e+07 M⁻¹ s⁻¹ and the kcat/Km [41] was 1.2e+07 M⁻¹ s⁻¹.
